Measurements taken from ChEMBL document CHEMBL1153932, “Hybrid alpha-bromoacryloylamido chalcones. Design, synthesis and biological evaluation” (Bioorg Med Chem Lett, 2009).
Activity calls are given as the source filed them. The calls are words filed in the database; no cut-off is given here.

Experiments:
L1210 = test: Antiproliferative activity against mouse L1210 cells after 48 hrs by Coulter counting analysis; assay type: functional, cell-based; conditions: L1210, 48 h
FM3A = test: Antiproliferative activity against mouse FM3A cells after 48 hrs by Coulter counting analysis; assay type: functional, cell-based
MOLT-4 = test: Antiproliferative activity against human MOLT4 cells after 48 hrs by Coulter counting analysis; assay type: functional, cell-based; conditions: MOLT-4, 48 h
CCRF-CEM = test: Antiproliferative activity against human CEM cells after 48 hrs by Coulter counting analysis; assay type: cell-based
HeLa = test: Antiproliferative activity against human HeLa cells after 48 hrs by Coulter counting analysis; assay type: functional, cell-based
[1] = Inhibition of bovine brain tubulin polymerization; parameters: species or system Bos taurus
K562 [2] = test: Antiproliferative activity against human K562 cells after 48 hrs by Coulter counting analysis; assay type: functional, cell-based; conditions: K562, 48 h
K562 [3] = test: Cell cycle arrest in human K562 cells assessed as accumulation at subG1 phase at IC75 after 72 hrs using propidium iodide staining by flow cytometry; assay type: functional
Summary of the method: (§1)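 K562 cells were cultured 72 h with or without compound, then stained with propidium iodide and analysed by flow cytometry. The proportions of cells in sub-G1, G0–G1, S and G2-M were read from DNA histograms and compared with untreated controls.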

K562 [4] = test: Cell cycle arrest in human K562 cells assessed as accumulation at G0-G1 phase at IC75 after 72 hrs using propidium iodide staining by flow cytometry; assay type: functional; summary of the method: as §1
K562 [5] = test: Cell cycle arrest in human K562 cells assessed as accumulation at S phase at IC75 after 72 hrs using propidium iodide staining by flow cytometry; assay type: functional; summary of the method: as §1
K562 [6] = test: Cell cycle arrest in human K562 cells assessed as accumulation at G2-M phase at IC75 after 72 hrs using propidium iodide staining by flow cytometry; assay type: functional; summary of the method: as §1
K562 [7] = test: Induction of apoptosis in human K562 cells assessed as increase in mitochondrial mass at […] after 48 hrs using 10-N-nonyl acridine orange staining by flow cytometry; assay type: functional, cell-based
K562 [8] = test: Induction of apoptosis in human K562 cells assessed as caspase 3 activation at 0.6 uM after 24 hrs by flow cytometry; assay type: functional, cell-based
Summary of the method: (§2)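 K562 cells were treated with compound for 24 h and 48 h, then harvested. Cells were stained with a FITC-conjugated monoclonal antibody against the active fragment of human caspase-3 and analysed by flow cytometry against untreated controls.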

K562 [9] = test: Induction of apoptosis in human K562 cells assessed as caspase 3 activation at 0.6 uM after 48 hrs by flow cytometry; assay type: functional, cell-based; summary of the method: as §2
K562 [10] = test: Induction of apoptosis in human K562 cells assessed as caspase 3 activation at 1.25 uM after 24 hrs by flow cytometry; assay type: functional, cell-based; summary of the method: as §2
K562 [11] = test: Induction of apoptosis in human K562 cells assessed as caspase 3 activation at 1.25 uM after 48 hrs by flow cytometry; assay type: functional, cell-based; summary of the method: as §2
[12] = Solubility of the compound; assay type: physicochemical
Bos taurus = species on record: Bos taurus; test: Displacement of [3H]colchicine from bovine brain tubulin at 50 uM
K562 [13] = test: Induction of apoptosis in human K562 cells assessed as phosphatidylserine externalization at 0.2 uM after 3 days using annexin-V-FITC staining by flow cytometry; assay type: functional, cell-based
K562 [14] = test: Induction of apoptosis in human K562 cells assessed as phosphatidylserine externalization up to 3 uM after 24 hrs using annexin-V-FITC staining by flow cytometry; assay type: functional, cell-based
K562 [15] = test: Induction of apoptosis in human K562 cells assessed as phosphatidylserine externalization up to 3 uM after 48 hrs using annexin-V-FITC staining by flow cytometry; assay type: functional, cell-based

C=C(Br)C(=O)Nc1ccc(/C=C/C(=O)c2ccc(OCC)cc2)cc1
IC50 (L1210): 240 nM | IC50 (FM3A): 680 nM | IC50 (MOLT-4): 610 nM | IC50 (CCRF-CEM): 750 nM | IC50 (HeLa): 750 nM | IC50 [1]: > 40000 nM | IC75 (K562 [2]): 850 nM | Activity (K562 [3]): 52.3% | Activity (K562 [4]): 16.5% | Activity (K562 [5]): 19.6% | Activity (K562 [6]): 11.6% | Activity (K562 [7]): Active | Activity (K562 [8]): Active | Activity (K562 [9]): Active | Activity (K562 [10]): Active | Activity (K562 [11]): Active | solubility [12]: Insoluble

C=C(Br)C(=O)Nc1ccc(C(=O)/C=C/c2cccc(OC)c2OC)cc1
IC50 (L1210): 1100 nM | IC50 (FM3A): 550 nM | IC50 (MOLT-4): 490 nM | IC50 (CCRF-CEM): 710 nM | IC50 (HeLa): 380 nM | IC50 [1]: > 40000 nM | IC75 (K562 [2]): 640 nM | Activity (K562 [3]): 48.4% | Activity (K562 [4]): 22.3% | Activity (K562 [5]): 15.2% | Activity (K562 [6]): 14.1% | solubility [12]: Insoluble

C=C(Br)C(=O)Nc1ccc(C(=O)/C=C/c2ccccc2OC)cc1
IC50 (L1210): 1700 nM | IC50 (FM3A): 370 nM | IC50 (MOLT-4): 240 nM | IC50 (CCRF-CEM): 580 nM | IC50 (HeLa): 1300 nM | IC50 [1]: 8300 nM | inhibition (Bos taurus): 37% | IC75 (K562 [2]): 2940 nM | Activity (K562 [3]): 83.4% | Activity (K562 [4]): 6.4% | Activity (K562 [5]): 6.3% | Activity (K562 [6]): 3.9% | solubility [12]: Insoluble

C=C(Br)C(=O)Nc1ccc(C(=O)/C=C/c2ccc(OC)cc2)cc1
IC50 (L1210): 900 nM | IC50 (FM3A): 1000 nM | IC50 (MOLT-4): 610 nM | IC50 (CCRF-CEM): 1100 nM | IC50 (HeLa): 310 nM | IC50 [1]: > 40000 nM | IC75 (K562 [2]): 1140 nM | Activity (K562 [3]): 68.2% | Activity (K562 [4]): 11% | Activity (K562 [5]): 11.6% | Activity (K562 [6]): 9.2% | solubility [12]: Insoluble

C=C(Br)C(=O)Nc1ccc(C(=O)/C=C/c2ccc(OC)c(OC)c2OC)cc1
IC50 (L1210): 630 nM | IC50 (FM3A): 530 nM | IC50 (MOLT-4): 680 nM | IC50 (CCRF-CEM): 840 nM | IC50 (HeLa): 510 nM | IC50 [1]: > 40000 nM | IC50 (K562 [2]): 200 nM | IC75 (K562 [2]): 710 nM | Activity (K562 [3]): 57.8% | Activity (K562 [4]): 13.7% | Activity (K562 [5]): 14.9% | Activity (K562 [6]): 13.6% | Activity (K562 [13]): Active | solubility [12]: Insoluble

C=C(Br)C(=O)Nc1ccc(C(=O)/C=C/c2ccccc2)cc1
IC50 (L1210): 880 nM | IC50 (FM3A): 690 nM | IC50 (MOLT-4): 500 nM | IC50 (CCRF-CEM): 1500 nM | IC50 (HeLa): 960 nM | IC50 [1]: > 40000 nM | IC75 (K562 [2]): 2770 nM | Activity (K562 [3]): 47.6% | Activity (K562 [4]): 23% | Activity (K562 [5]): 16.4% | Activity (K562 [6]): 13% | solubility [12]: Insoluble

C=C(Br)C(=O)Nc1ccc(/C=C/C(=O)c2cccs2)cc1
IC50 (L1210): 250 nM | IC50 (FM3A): 520 nM | IC50 (MOLT-4): 550 nM | IC50 (CCRF-CEM): 730 nM | IC50 (HeLa): 340 nM | IC50 [1]: > 40000 nM | IC75 (K562 [2]): 820 nM | Activity (K562 [3]): 42.8% | Activity (K562 [4]): 17% | Activity (K562 [5]): 23.2% | Activity (K562 [6]): 17% | solubility [12]: Insoluble

C=C(Br)C(=O)Nc1ccc(C(=O)/C=C/c2ccc(N(C)C)cc2)cc1
IC50 (L1210): 1900 nM | IC50 (FM3A): 2800 nM | IC50 (MOLT-4): 1300 nM | IC50 (CCRF-CEM): 1500 nM | IC50 (HeLa): 610 nM | Activity (K562 [14]): Active | Activity (K562 [15]): Active

C=C(Br)C(=O)Nc1ccc(/C=C/C(=O)c2ccc(Br)cc2)cc1
IC50 (L1210): 620 nM | IC50 (FM3A): 1100 nM | IC50 (MOLT-4): 680 nM | IC50 (CCRF-CEM): 990 nM | IC50 (HeLa): 1000 nM | IC50 [1]: > 40000 nM | IC75 (K562 [2]): 840 nM | Activity (K562 [3]): 20.4% | Activity (K562 [4]): 35.9% | Activity (K562 [5]): 27.5% | Activity (K562 [6]): 16.2% | solubility [12]: Insoluble
